Compounds with a hit are over-represented: about 4.7% of the library has one in this group of screens.
MC4R ag barr – MC4R agonists recruiting beta-arrestin, primary screen, cell-based, luminescence, agonist arm of biased-ligand search; U2OS MC4R beta-arrestin complementation; percent of melanotan II response, DMSO zero; AID 540308, 2011; activation, % at 8.9 µM; hit rate 0.98% among 360,000; Melanocortin receptor 4 (Homo sapiens), P32245;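 active means activation above a per-plate cutoff, the mean activation of sample wells on that plate plus 3 SD, cut at about 8% in these data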
FXN GAA850 act – FXN promoter activators, primary screen, cell-based, luciferase luminescence, HEK293 lucGAA850; HEK293 lucGAA850 FXN promoter luciferase reporter, 24 h; percent of 10 µM SAHA response; activation, % at 6 µM; hit rate 0.56% among 360,000;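 active means activation above the average of all compounds screened plus 3 SD, cutoff fixed separately per campaign, cut at about 7.5% in these data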;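 further: 0% = DMSO wells and 100% = 10 µM SAHA wells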
HTR2A ag – mouse Htr2a agonists via beta-arrestin recruitment, primary screen, cell-based, luminescence | 5-hydroxytryptamine receptor 2A (Mus musculus), P35363 | CHO-K1 mHTR2A beta-arrestin complementation; percent of 30 µM serotonin response | activation, % at 7.6 µM | hit rate 0.66% among 360,000 | AID 624169, 2012;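 active means activation above a run cutoff, the mean activation of all tested compounds plus 3 SD, cut at about 14% in these data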;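 further: 0% = plate median of compound wells and 100% = 30 µM serotonin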
MC4R antag cAMP – MC4R antagonists of cAMP signaling, primary screen, cell-based, TR-FRET, antagonist arm of biased-ligand search; AID 540295, 2011; Melanocortin receptor 4 (Homo sapiens), P32245; inhibition, % at 6.5 µM; hit rate 0.48% among 360,000; MC4R-expressing cells, MTII-stimulated cAMP, LANCE TR-FRET;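 active means inhibition above its plate's cutoff, the mean of tested wells on that plate plus 3 SD, cut at about 29% in these data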;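 further: 0% = Melanotan II alone and 100% = Melanotan II plus saturating MCL0020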
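Test system: U2OS cells stably expressing human melanocortin 4 receptor (MC4R); also added: Melanotan II challenge; compound: 6.5 µM single dose; timing: 30-min compound preincubation, 1-h Melanotan II challenge, 1-h detection, room temperature; signal: Eu-cAMP/anti-cAMP TR-FRET, emission 671 nm; repeats: one well per compound, no replicates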
AHR act – AHR activators, primary screen, cell-based, luminescence, luciferase reporter, human | Aryl hydrocarbon receptor (Homo sapiens), P35869 | AHR-responsive luciferase reporter cells | activation, % at 5 µM | hit rate 2.5% among 320,000; in the data active means activation above about 47%;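 further: 0% = vehicle wells and 100% = reference agonist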
* hit, by the source's call; . = not tested or not shown.

SMILES	MC4R ag barr	FXN GAA850 act	HTR2A ag	MC4R antag cAMP	AHR act
Cc1cc(OC(F)F)ccc1NC(=O)Nc1ccc2c(c1)OCO2	0	-1	-11	8	66*
CC(C)N(Cc1nc(-c2ccc3c(c2)OCO3)no1)Cc1nccn1C	-2	1	2	3	61*
O=c1[nH]c(-c2ccccc2)ncc1Oc1ccccc1	-1	1	3	8	4
COc1ccc(S(=O)(=O)NNC(=O)c2cc3ccccc3o2)cc1	-2	1	2	5	-1
c1ccc(CC2=NCCN2)cc1	0	0	10	-4	-3
Cc1ccc(C)c(-c2nc3cc(N)ccc3o2)c1	-4	-8	-3	23	-3
CN1C(=O)c2ccc(N3CCCC3)cc2C1=O	0	3	6	12	-2
COc1ccc(S(=O)(=O)N/N=C\c2ccc3c(c2)OCO3)c(OC)c1	0	-2	-5	24	.
COc1ccc(C(=O)N/N=C/c2cc3ccccc3[nH]c2=S)cc1	-3	0	-5	-9	57*
CCOC(=O)c1ccc(NCc2nc3ccccc3n2C)cc1	-2	4	-3	3	59*
N#CC(C(=S)Nc1ccccc1)c1nc2ccccc2[nH]1 (centres undefined)	-3	2	-5	-6	73*
Nc1sc2c(c1C(=O)NC1CCS(=O)(=O)C1)CCCC2 (centres undefined)	1	-1	22*	4	-1
COc1cc(-c2nnc(-c3ccccc3)o2)cc(OC)c1OC	2	1	0	12	5
COc1ccc(NC(=O)N(C)C[C@H]2OCc3cn(nn3)CCCC(=O)N([C@@H](C)CO)C[C@@H]2C)cc1	0	0	5	2	.
CCSc1ncc(/C=N/Nc2ccc(Cl)cc2)n1C	1	5	-2	-2	103*
O=S(=O)(Nc1cccc2ccccc12)c1ccccc1	3	5	-4	2	9
CCn1c2ccccc2c2cc(NC(=O)Cc3ccc(S(=O)(=O)N4CCOCC4)s3)ccc21	-1	4	-6	6	51*
COc1ccc(Br)cc1CNC(=O)c1ccc2c(c1)N(C)CCS2	0	-2	-9	3	49*
O=C(CSc1nc2ccccc2[nH]1)Nc1nc(-c2cccc(Br)c2)cs1	-2	3	3	2	65*
Cc1ccc2nc(/C(C#N)=C/c3cn[nH]c3-c3ccc(F)cc3)[nH]c2c1	1	-5	5	5	76*
CCCCCCCCN1C(=O)[C@H](CC(=O)NCCCCc2ccccc2)C[C@@]2(C(=O)OCC)CCCC=C12	.	.	-5	.	.
CCOC(=O)c1cnc2c(ccc3ccccc32)c1NCCCN(C)C	-2	3	-11	7	-1
Cc1ccc(C(=O)Nc2ncn[nH]2)cc1	0	1	-2	15	16
C/C(=N\NC(=O)c1cccc([N+](=O)[O-])c1)c1ccncc1	-4	2	-3	-4	78*
O=C(Nc1ccc(F)c(Cl)c1)C1CCCN(c2cnccn2)C1 (centres undefined)	-2	1	-13	-6	73*
SMILES	MC4R ag barr	FXN GAA850 act	HTR2A ag	MC4R antag cAMP	AHR act
O=C1C(Cl)=C(N2CCN(c3ccccc3[N+](=O)[O-])CC2)C(=O)c2ccccc21	-2	4	4	-14	71*
Nc1nc(NCCCN2CCOCC2)nc(Nc2cccc(F)c2)c1[N+](=O)[O-]	0	4	-1	-2	7
CC(=O)Nc1nc2cc3c(cc2s1)OCO3	-1	2	3	13	54*
O=C1Nc2ccccc2N(C(=O)c2ccc(-c3ccccc3)cc2)C1c1nc2ccccc2[nH]1 (centres undefined)	.	.	-1	.	.
Cc1ccc2nc(SCC(=O)NNC(=O)c3ccccc3)[nH]c2c1	-2	2	-3	12	52*
CCCOc1ncnc2c1[nH]c1ccccc12	-1	2	3	5	80*
Cc1ccc(NCC(=O)c2ccccc2)cc1Cl	4	-2	2	6	-3
CCc1ccc2cc3c(cc2n1)C(=O)c1ccccc1-3	.	.	-8	.	.
CNC(=O)c1[nH]cnc1C(=O)Nc1cccc(Cl)c1	-3	3	-2	4	55*
Oc1ccc2ccccc2c1C=Nc1ccccc1-c1nc2ccccc2[nH]1	1	0	6	2	65*
COc1ccccc1N=Nc1[nH]c2ccc(C)cc2c1O	1	4	-1	14	60*
Cc1ccc2c(c1)c1c3n2CCCNC3CCC1 (centres undefined)	0	0	1	-7	2
Cc1ccc(S(=O)(=O)N2C[C@H]3C(=O)C[C@@H](c4ccccc4)N(S(=O)(=O)c4ccc(C)cc4)[C@H]3C[C@H]2c2ccc(Cl)cc2)cc1	-1	1	2	0	.
Cc1cccc(-c2nnc3n2N=C(c2ccccc2)CS3)c1	-1	1	-9	-13	4
O=C(/C=C/c1ccc(Cl)cc1)N1CCN(CCN2C(=O)c3cccc4cccc(c34)C2=O)CC1	0	-1	2	3	.
COc1ccc2oc(=O)c(/C(C)=N/Nc3ccccc3)cc2c1	7	1	4	-48	61*
Cc1ccc(Nc2nc(=O)c3cccnc3s2)cc1	0	6	-5	18	69*
O=C(Nc1ccccc1)c1nc[nH]c1C(=O)NCCNC(=O)c1[nH]cnc1C(=O)Nc1ccccc1	1	-6	-6	25	76*
Cc1cccc(NC(=S)NC(=O)c2ccc(-c3ccccc3)cc2)n1	4	5	-4	19	22
COC(=O)C1(C)NC(c2cccc(C)c2)C2C(=O)N(c3ccccc3)C(=O)C21 (centres undefined)	-1	-1	0	1	.
O=C(N/N=C/c1sc2ccccc2c1O)c1ccccc1	0	-10	-6	-9	73*
COc1cccc2cc(-c3nc(-c4cccs4)cs3)c(=O)oc12	3	3	0	7	48*
CN(C)CCNC(=O)c1cccc(-c2cnc3c(NC=O)cc(-c4ccc(F)cc4)cn23)c1	-1	0	-10	-12	.
COc1cc(-c2coc3c(C(=O)NC4CCCCC4)cccc23)ccc1O	-1	-3	3	12	.
CC(C)CSc1nnc2c3ccccc3n(C)c2n1	7	5	-3	14	57*

Screening results as filed in PubChem BioAssay.
